Our source for the Tm and folding enthalpy values is the array DNA melting data of Ke et al. (doi:10.1101/2024.01.08.574731).

The nature of data set [1]: melting temperature; fluorescence melt of hairpins on a sequencing array, two-state fit, raised by 9.35 °C to match UV melts. As to conditions: sodium 0.088 M. The essentials: (§1)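 Two-state fits, bootstrapped, provided melting temperature and folding enthalpy from Cy3 fluorescence normalised to pre-quench Cy3 and to control constructs. Library hairpins with annealed Cy3 and quencher oligos were imaged on a sequenced MiSeq flow cell in 50 mM Na-HEPES pH 8.0, 25 mM NaCl, at 2.5 °C intervals up to 60 °C. Four replicates were combined with inverse-variance weighting. A 9.35 °C upward shift was applied to fitted temperatures to match UV melts.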

The nature of data set [2]: folding enthalpy; higher = less favourable; fluorescence melt of hairpins on a sequencing array, two-state fit. As to conditions: sodium 0.088 M. The essentials: as §1

Regarding GGTCCGGGAAACTGGGCC ((.((.(....).)).)), the Tm in data set [1] stood at 51.7 °C. For the same sequence, the folding enthalpy in data set [2] was -35.4 kcal/mol.
Take GGTCCTGGAAACAGGACC (((((((....))))))): the Tm in data set [1] is 69.3 °C. Moreover, in data set [2], the folding enthalpy is -30.9 kcal/mol.
For the sequence GGTCCTGGAAACAGGGTC (..((((....))))..), in data set [1], the Tm amounted to 37.8 °C. For the same sequence, the folding enthalpy in data set [2] is -16.1 kcal/mol.
In the case of GGTCGAGGAAACTTGACC ((((.((....)).)))), the Tm in data set [1] was found to be 51.9 °C. Further, the folding enthalpy in data set [2] is -32 kcal/mol.
With GGTCGCCGAAAGGCACC (((.(((....)))))), the Tm in data set [1] came to 55.3 °C. Also, the folding enthalpy in data set [2] is -12.6 kcal/mol.
For GGTCGCGAAAGCGAGACC ((((((....)))..))), the Tm in data set [1] turned out to be 51.6 °C. Moreover, the folding enthalpy in data set [2] was -13.5 kcal/mol.
As to GGTCGCGAAAGCGCTACC ((((((....)))..))), in data set [1], the Tm came out at 36.7 °C. In addition, the folding enthalpy in data set [2] is -13 kcal/mol.
GGTCGCGAAAGCGTAACC ((((((....)))..))): the Tm in data set [1] stood at 47.2 °C. In data set [2], the folding enthalpy was -15 kcal/mol.
Take GGTCGCGAAAGCGTCACC ((((((....)))..))): in data set [1], the Tm was 40.1 °C. The folding enthalpy in data set [2] was -13.3 kcal/mol.
For GGTCGCGAAAGCGTGACC ((((((....)))..))), the Tm in data set [1] stood at 53.1 °C. In data set [2], the folding enthalpy is -18.2 kcal/mol.
For the sequence GGTCGCGGAAACGCAACC (((.(((....))).))), the Tm in data set [1] is 51.6 °C. The folding enthalpy in data set [2] was -33.1 kcal/mol.
Turning to GGTCGCGGAAACGTGACC ((((.((....)).)))), the Tm in data set [1] is 63.5 °C. In data set [2], the folding enthalpy was -51.2 kcal/mol.
Take GGTCGGACGAAAGTCACC (((..(((....)))))): in data set [1], the Tm came to 30.6 °C. Further, in data set [2], the folding enthalpy is -12.7 kcal/mol.
On to GGTCGGGGAAACCCGGCC ((.((((....)))).)), for which, in data set [1], the Tm was found to be 66.2 °C. Moreover, the folding enthalpy in data set [2] was -42.7 kcal/mol.
Regarding GGTCTCGAAAGAGCACC ((((((....))).))), in data set [1], the Tm is 46.5 °C. Also, the folding enthalpy in data set [2] was -22.8 kcal/mol.
For GGTCTCGAAAGAGCTACC ((((((....)))..))) the same measures were 36 °C and -13.9 kcal/mol.
As for GGTCTCGGAAACAAGACC (((((.(....).))))), the Tm in data set [1] came to 41.9 °C. In data set [2], the folding enthalpy is -31.8 kcal/mol.
For the sequence GGTCTGGGAAACTAGACC (((((.(....).))))), the Tm in data set [1] is 50.6 °C. In addition, the folding enthalpy in data set [2] is -41.5 kcal/mol.
As to GGTCTGGGAAACTAGGCC ((.((.(....).)).)), the Tm in data set [1] amounted to 41.2 °C. Further, the folding enthalpy in data set [2] was -33.4 kcal/mol.
Turning to GGTCTTCGAAAGAACACC (((.(((....))).))), the Tm in data set [1] worked out at 32.6 °C. In data set [2], the folding enthalpy was -26.6 kcal/mol.
Take GGTCTTCGAAAGAATACC (((.(((....))).))): in data set [1], the Tm turned out to be 39.1 °C. Also, the folding enthalpy in data set [2] was -32.9 kcal/mol.
For GGTCTTGAAAAAGACC ((((((....)))))) the same measures were 57.2 °C and -40.4 kcal/mol.
For GGTCTTGGAAACAAAACC (((.(((....))).))), the Tm in data set [1] worked out at 29.6 °C. In addition, the folding enthalpy in data set [2] was -14.5 kcal/mol.
In the case of GGTCTTGGAAACAGGACC ((((.((....)).)))), the Tm in data set [1] came to 49.2 °C. The folding enthalpy in data set [2] was -36.3 kcal/mol.
With GGTCTTGGAAACGAGATC (.(((.(....).))).), the Tm in data set [1] turned out to be 30.7 °C. In addition, in data set [2], the folding enthalpy was -17.8 kcal/mol.
GGTGAACGAAAGTTTACC (((.(((....))).))): the Tm in data set [1] came out at 51.8 °C. The folding enthalpy in data set [2] is -45.2 kcal/mol.
Turning to GGTGAAGCGAAAGCTACC (((..(((....)))))), in data set [1], the Tm was 40.5 °C. Besides, in data set [2], the folding enthalpy is -17.1 kcal/mol.
In the case of GGTGAAGGAAACTTTACC (((.(((....))).))), the Tm in data set [1] was determined as 39 °C. For the same sequence, in data set [2], the folding enthalpy is -31.6 kcal/mol.
For GGTGACCGAAAGGTAACC (((.(((....))).))), in data set [1], the Tm came to 57.1 °C. Also, in data set [2], the folding enthalpy was -41.1 kcal/mol.
Regarding GGTGACGAAAGTCCAACC ((((((....)))..))), in data set [1], the Tm is 37.7 °C. For the same sequence, the folding enthalpy in data set [2] is -18.2 kcal/mol.
For the sequence GGTGACGAAAGTCGAACC ((((((....)))..))), in data set [1], the Tm worked out at 41.9 °C. For the same sequence, the folding enthalpy in data set [2] was -17.6 kcal/mol.
For the sequence GGTGACGAAAGTCTGACC ((((((....)))..))), in data set [1], the Tm worked out at 39.7 °C. Further, in data set [2], the folding enthalpy is -15.6 kcal/mol.
Regarding GGTGACGCGAAAGCGACC (((..(((....)))))), the Tm in data set [1] is 40.4 °C. The folding enthalpy in data set [2] is -12.1 kcal/mol.
In the case of GGTGACGGAAACGTCATC (.(((((....))))).), the Tm in data set [1] was 54.1 °C. Moreover, the folding enthalpy in data set [2] was -38.2 kcal/mol.
As for GGTGAGCGAAAGCTGACC (((.(((....))).))), the Tm in data set [1] turned out to be 55 °C. In addition, the folding enthalpy in data set [2] was -37.8 kcal/mol.
The corresponding values for GGTGAGGGAAACCCCACC ((((.((....)).)))) are 50.5 °C and -39.2 kcal/mol.
